Measured values of several laboratories.
Protocols differ between the studies behind these lines.
PIK3CB: Phosphatidylinositol 4,5-bisphosphate 3-kinase catalytic subunit beta isoform (PIK3CB, Homo sapiens, UniProt P42338)

CC#CC(=O)N1CCC[C@H]1c1nc(-c2ccc(C(=O)Nc3ccccn3)cc2)c2c(N)nccn12 gave an inhibition of 0% (PIK3CB; enzyme activity, inhibitor; 1 µM).
With C1=C/COCc2cc(ccc2OCCN2CCCC2)Nc2nccc(n2)-c2cccc(c2)COC/1 the remaining binding was 98% (PIK3CB; binding; 0.1 µM).
The remaining binding of Cc1ccc(NC(=O)c2ccnc(C(F)(F)F)c2)cc1-c1cc(OCCO)nc(N2CCOCC2)c1 is reported as 100% (PIK3CB; binding; 1 µM).
With CC(C)S(=O)(=O)c1ccc2nccc(Nc3ccc4sc(C5CCCC5)nc4c3)c2c1 the activity vs control was 97% (Phosphatidylinositol 4,5-bisphosphate 3-kinase catalytic subunit beta isoform, with p85 (PIK3CB, Homo sapiens, UniProt P42338); enzyme activity, inhibitor; 1 µM).
With CN1CCN(C(=O)c2ccc(NC(=O)Nc3ccc(N(C)c4ccnc(Nc5ccc(CS(C)(=O)=O)cc5)n4)cc3)cc2)CC1 the remaining binding was 100% (PIK3CB; binding; 1 µM).
CCCCC(=O)Nc1ccc(-c2ccc3ncn(CCC)c(=O)c3c2)cn1 has a remaining binding of 100% (PIK3CB; binding, competition with immobilised ligand; 0.5 µM).
For Cc1nc(NC(=O)N2CCC[C@H]2C(N)=O)sc1-c1ccnc(C(C)(C)C(F)(F)F)c1, the inhibition was 82.9% (PIK3CB; enzyme activity, inhibitor, ADP detection; 10 µM).
For C=CC(=O)N1CCC[C@@H](n2nc(-c3ccc(Oc4ccccc4)cc3)c3c(N)ncnc32)C1, the inhibition was 2% (PIK3CB; enzyme activity, inhibitor; 1 µM).
